Measurements from ChEMBL document CHEMBL1833898, “Dual pro-drugs of 2'-C-methyl guanosine monophosphate as potent and selective inhibitors of hepatitis C virus” (Bioorg Med Chem Lett, 2011).
Active and inactive are the calls of the source. The calls are words filed in the database; no cut-off is given here.

Experiments:
Hepatitis C virus [1] = experiment: Antiviral activity against Hepatitis C virus subtype 1b replicon in human HuH7 cells after 48 hrs by subgenomic replicon assay; type: functional, organism-based, Hepacivirus hominis; conditions: genotype 1b, Huh-7, 48 h
[2] = Cytotoxicity against human HuH7 cells; type: cell-based, Huh-7
Hepatitis C virus [3] = experiment: Antiviral activity against Hepatitis C virus subtype 1b replicon in by replicon assay in presence of adenosine deaminase inhibitor pentostatin; type: functional, organism-based; conditions: Hepacivirus hominis; genotype 1b
How it was run: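 Genotype 1b replicon in HUH7 cells, 48 h compound exposure, run with and without the adenosine/adenylate deaminase inhibitor pentostatin.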

[4] = Stability of the compound assessed as half life by NMR analysis in presence of carboxypeptidase Y; type: ADME
How it was run: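 Incubation with carboxypeptidase Y in acetone-d6 and Trizma buffer pH 7.6. 31P NMR spectra taken every 7 min over 14 h to follow loss of starting material and intermediate formation.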

Huh-7 = experiment: Prodrug stability in human HuH7 cell lysates assessed as monophosphate formation at pH 7.6 after every 1 hr for 11 hrs by NMR assay; type: ADME, cell-based, Lysate; conditions: huh-7, pH 7.6, 11 h
How it was run: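 HuH7 cell lysate (10^7 cells) in acetone-d6 and Trizma buffer pH 7.6 at 37 °C. 31P NMR taken every 1 h for 11 h. Monophosphate identified by a signal at the shift of an authentic monophosphate.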

[5] = Prodrug conversion of the compound using UV spectroscopic analysis in presence of adenosine deaminase; type: ADME
How it was run: (§1)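 Nucleoside at 44 μM (1 ml, phosphate buffer pH 7.4) with 30 μL adenosine deaminase solution. UV spectra taken at 1 min intervals for 30 min. Conversion judged by the spectrum matching 2'-C-methylguanosine. Reaction followed up to 24 h.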

[6] = Prodrug conversion of the compound after 24 hrs using UV spectroscopic analysis in presence of adenosine deaminase; type: ADME; how it was run: as §1

In the case of `CCOc1nc(N)nc2c1ncn2[C@@H]1O[C@H](COP(=O)(N[C@@H](C)C(=O)OC(C)C)Oc2cccc3ccccc23)[C@@H](O)[C@@]1(C)O` (stereo not given in full), the EC50 (Hepatitis C virus [1]) is reported as 0.14 µM, the CC50 [2] is reported as 40 µM and the Activity (Hepatitis C virus [3]) is reported as “inactive”. It also gave a half-life [4] of 4 h.
In the case of `C[C@H](NP(=O)(OC[C@H]1O[C@@H](n2cnc3c(Cl)nc(N)nc32)[C@](C)(O)[C@@H]1O)Oc1cccc2ccccc12)C(=O)OCC(C)(C)C` (stereo not given in full), the EC50 (Hepatitis C virus [1]) is reported as 0.012 µM, the EC90 (Hepatitis C virus [1]) is reported as 0.028 µM and the CC50 [2] is reported as 16 µM. For the same compound, the Activity (Hepatitis C virus [3]) was “inactive”.
In the case of `CCOc1nc(N)nc2c1ncn2[C@@H]1O[C@H](COP(=O)(N[C@@H](C)C(=O)O[C@@H](C)c2ccccc2)Oc2cccc3ccccc23)[C@@H](O)[C@@]1(C)O` (stereo not given in full), the EC50 (Hepatitis C virus [1]) is reported as 0.085 µM, the CC50 [2] is reported as 12 µM and the Drug metabolism (Huh-7) is reported as “Active”. The Activity (Hepatitis C virus [3]) was “inactive”.
For `CCOc1nc(N)nc2c1ncn2[C@@H]1O[C@H](COP(=O)(N[C@@H](C)C(=O)OCc2ccc(F)cc2F)Oc2cccc3ccccc23)[C@@H](O)[C@@]1(C)O` (stereo not given in full), the EC50 (Hepatitis C virus [1]) was 0.034 µM, the CC50 [2] was 17 µM and the Activity (Hepatitis C virus [3]) was “inactive”.
In the case of `C[C@H](NP(=O)(OC[C@H]1O[C@@H](n2cnc3c(NCCc4ccccc4)nc(N)nc32)[C@](C)(O)[C@@H]1O)Oc1cccc2ccccc12)C(=O)OCC(C)(C)C` (stereo not given in full), the EC50 (Hepatitis C virus [1]) is reported as 0.27 µM, the EC90 (Hepatitis C virus [1]) is reported as 1.3 µM and the CC50 [2] is reported as 42 µM. The Activity (Hepatitis C virus [3]) was “inactive”.
In the case of `COc1nc(N)nc2c1ncn2[C@@H]1O[C@H](CO)[C@@H](O)[C@@]1(C)O` [BETA-2'-C-METHYL-6-O-METHYL GUANOSINE], the EC50 (Hepatitis C virus [1]) is reported as 4.6 µM and the CC50 [2] is reported as over 100 µM.
In the case of `CSc1nc(N)nc2c1ncn2[C@@H]1O[C@H](COP(=O)(N[C@@H](C)C(=O)OCC(C)(C)C)Oc2cccc3ccccc23)[C@@H](O)[C@@]1(C)O` (stereo not given in full), the EC50 (Hepatitis C virus [1]) is reported as 0.037 µM, the EC90 (Hepatitis C virus [1]) is reported as 0.16 µM and the CC50 [2] is reported as 41 µM. The Activity (Hepatitis C virus [3]) was “inactive”.
In the case of `CCOc1nc(N)nc2c1ncn2[C@@H]1O[C@H](COP(=O)(N[C@@H](C)C(=O)OC2CCCCO2)Oc2cccc3ccccc23)[C@@H](O)[C@@]1(C)O` (stereo not given in full), the EC50 (Hepatitis C virus [1]) is reported as 0.08 µM, the CC50 [2] is reported as 47 µM and the Activity (Hepatitis C virus [3]) is reported as “inactive”.
In the case of `CCOc1nc(N)nc2c1ncn2[C@@H]1O[C@H](CO)[C@@H](O)[C@@]1(C)O`, the EC50 (Hepatitis C virus [1]) is reported as 8.8 µM, the CC50 [2] is reported as over 100 µM and the Drug metabolism [5] is reported as “Active”.
With `C[C@@]1(O)[C@H](O)[C@@H](CO)O[C@H]1N1C=NC2C(=O)NC(N)=NC21` (stereo not given in full) the Drug metabolism [5] was “Active”.
Compound `CC(C)Oc1nc(N)nc2c1ncn2[C@@H]1O[C@H](CO)[C@@H](O)[C@@]1(C)O` has an EC50 (Hepatitis C virus [1]) of 9.3 µM and a CC50 [2] of over 100 µM.
For `COCCCOc1nc(N)nc2c1ncn2[C@@H]1O[C@H](COP(=O)(N[C@@H](C)C(=O)OCC(C)(C)C)Oc2cccc3ccccc23)[C@@H](O)[C@@]1(C)O` (stereo not given in full), the EC50 (Hepatitis C virus [1]) was 0.043 µM, the EC90 (Hepatitis C virus [1]) was 0.12 µM and the CC50 [2] was 31 µM. For the same compound, the Activity (Hepatitis C virus [3]) was “inactive”.
`CCOc1nc(N)nc2c1ncn2[C@@H]1O[C@H](COP(=O)(N[C@@H](C)C(=O)OCC(C)(C)C)Oc2cccc3ccccc23)[C@@H](O)[C@@]1(C)O` (stereo not given in full) showed an EC50 (Hepatitis C virus [1]) of 0.008 µM, an EC90 (Hepatitis C virus [1]) of 0.032 µM and a CC50 [2] of 10 µM. For the same compound, the Activity (Hepatitis C virus [3]) was “inactive”.
For `CCOc1nc(N)nc2c1ncn2[C@@H]1O[C@H](COP(=O)(N[C@@H](C)C(=O)OCc2ccccc2)Oc2cccc3ccccc23)[C@@H](O)[C@@]1(C)O` (stereo not given in full), the EC50 (Hepatitis C virus [1]) was 0.04 µM, the CC50 [2] was 11 µM and the Activity (Hepatitis C virus [3]) was “inactive”.
With `C[C@@]1(O)[C@H](O)[C@@H](CO)O[C@H]1n1cnc2c(NCCc3ccccc3)nc(N)nc21` the EC50 (Hepatitis C virus [1]) was 24 µM and the CC50 [2] was over 100 µM.
`C[C@H](NP(=O)(OC[C@H]1O[C@@H](n2cnc3c(NCc4ccccc4)nc(N)nc32)[C@](C)(O)[C@@H]1O)Oc1cccc2ccccc12)C(=O)OCC(C)(C)C` (stereo not given in full) showed an EC50 (Hepatitis C virus [1]) of 0.79 µM, an EC90 (Hepatitis C virus [1]) of 2.7 µM and a CC50 [2] of 15 µM. The Activity (Hepatitis C virus [3]) was “inactive”.
Compound `C[C@@]1(O)[C@H](O)[C@@H](CO)O[C@H]1n1cnc2c(Cl)nc(N)nc21` has an EC50 (Hepatitis C virus [1]) of 8.5 µM and a CC50 [2] of over 100 µM.
With `CSc1nc(N)nc2c1ncn2[C@@H]1O[C@H](CO)[C@@H](O)[C@@]1(C)O` the EC50 (Hepatitis C virus [1]) was 11 µM, the CC50 [2] was over 100 µM and the Drug metabolism [6] was “Not Active”.
In the case of `CCOc1nc(N)nc2c1ncn2[C@@H]1O[C@H](COP(=O)(N[C@H](C(=O)OCC(C)(C)C)C(C)C)Oc2cccc3ccccc23)[C@@H](O)[C@@]1(C)O` (stereo not given in full), the EC50 (Hepatitis C virus [1]) is reported as 0.17 µM, the CC50 [2] is reported as 24 µM and the Activity (Hepatitis C virus [3]) is reported as “inactive”.
For `COc1nc(N)nc2c1ncn2[C@@H]1O[C@H](COP(=O)(N[C@@H](C)C(=O)OCC(C)(C)C)Oc2cccc3ccccc23)[C@@H](O)[C@@]1(C)O` (stereo not given in full) [BMS-986094], the EC90 (Hepatitis C virus [1]) was 0.038 µM and the Activity (Hepatitis C virus [3]) was “inactive”.
For `COCCCOc1nc(N)nc2c1ncn2[C@@H]1O[C@H](CO)[C@@H](O)[C@@]1(C)O`, the EC50 (Hepatitis C virus [1]) was 12 µM and the CC50 [2] was over 100 µM.
In the case of `CNc1nc(N)nc2c1ncn2[C@@H]1O[C@H](COP(=O)(N[C@@H](C)C(=O)OCC(C)(C)C)Oc2cccc3ccccc23)[C@@H](O)[C@@]1(C)O` (stereo not given in full), the EC50 (Hepatitis C virus [1]) is reported as 0.035 µM, the EC90 (Hepatitis C virus [1]) is reported as 0.103 µM and the CC50 [2] is reported as 38 µM. The Activity (Hepatitis C virus [3]) was “inactive”.
Work on `C[C@@]1(O)[C@H](O)[C@@H](CO)O[C@H]1n1cnc2c(NCc3ccccc3)nc(N)nc21` yielded an EC50 (Hepatitis C virus [1]) of 30 µM.
For `CNc1nc(N)nc2c1ncn2[C@@H]1O[C@H](CO)[C@@H](O)[C@@]1(C)O`, the EC50 (Hepatitis C virus [1]) was 13 µM, the CC50 [2] was over 100 µM and the Drug metabolism [6] was “Not Active”.
In the case of `CC(C)Oc1nc(N)nc2c1ncn2[C@@H]1O[C@H](COP(=O)(N[C@@H](C)C(=O)OCC(C)(C)C)Oc2cccc3ccccc23)[C@@H](O)[C@@]1(C)O` (stereo not given in full), the EC50 (Hepatitis C virus [1]) is reported as 0.023 µM, the EC90 (Hepatitis C virus [1]) is reported as 0.065 µM and the CC50 [2] is reported as 11 µM. The Activity (Hepatitis C virus [3]) was “inactive”.
